Assay results from ChEMBL document CHEMBL3763092, “Design and synthesis of pyrrolobenzodiazepine-gallic hybrid agents as p53-dependent and -independent apoptogenic signaling in melanoma cells” (Eur J Med Chem, 2016).
The source made the active and inactive calls. The rule behind the calls is not given here.

Columns and labels:
A-375 [1] = experiment: Induction of reactive oxygen species generation in human A375 cells expressing p53 wild type assessed as increase in intracellular H2O2 level at 0.5 uM after 24 hrs by DCFH-DA staining based fluorescence analysis; format: functional, cell-based
Method in brief: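 A375 cells were treated with 0.5 µM for 0, 12 and 24 h and stained with DCFH-DA to detect intracellular H2O2.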

A-375 [2] = experiment: Induction of DNA lesion in human A375 cells expressing p53 wild type assessed as increase in 8-oxoguanine expression at 0.5 uM after 24 hrs by immunohistochemical analysis; format: functional, cell-based
Method in brief: (§1)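 A375 cells on coverslips (1 × 10^4) were treated with 0.5 µM for 24 h. Cells were fixed in 4% formaldehyde for 5 min at 4 °C, permeabilized with 0.5% Triton X-100, and blocked with 5% BSA at 37 °C for 45 min. Primary antibodies were applied for 1 h at RT: mouse anti-p-ATR and anti-p-ATM 1:1000, anti-8-oxoguanine 1:250, COX IV and cytochrome c 1:1000. Secondary antibodies (rhodamine for 8-oxoguanine) followed for 30 min. DAPI counterstain.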

A-375 [3] = experiment: Induction of DNA damage in human A375 cells expressing p53 wild type assessed as increase in ATR/ATM activation at 0.5 uM after 24 hrs by immuohistochemistry analysis; format: functional, cell-based; method in brief: as §1
A-375 [4] = experiment: Increase in Chk1 phosphorylation in human A375 cells expressing p53 wild type at 0.5 uM after 24 hrs by western blot analysis; format: functional, cell-based
Method in brief: (§2)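 A375 cells were exposed to 0.5 µM for 24 h, and lysates were immunoblotted with specific antibodies (p53, Cdc25c, p-Chk1, Bcl-xL, PARP, caspase-3). GAPDH served as loading control. Three independent experiments.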

A-375 [5] = experiment: Decrease in Cdc25c level in human A375 cells expressing p53 wild type at 0.5 uM after 24 hrs by western blot analysis; format: functional, cell-based; method in brief: as §2
A-375 [6] = experiment: Effect on cell cycle distribution in human A375 cells expressing p53 wild type assessed as number of cells at S-phase at 0.5 uM after 24 hrs by FACS analysis (reference value: 13.8 %); format: functional
A-375 [7] = experiment: Effect on cell cycle distribution in human A375 cells expressing p53 wild type assessed as number of cells at G2/M phase at 0.5 uM after 24 hrs by FACS analysis (reference value: 12.1 %); format: functional
A-375 [8] = experiment: Effect on cell cycle distribution in human A375 cells expressing p53 wild type assessed as number of cells at G0/G1 phase at 0.5 uM after 24 hrs by FACS analysis Rvb = 74.1 %); format: functional
A-375 [9] = experiment: Effect on cell cycle distribution in human A375 cells expressing p53 wild type assessed as number of cells at subG1 phase at 0.5 uM after 24 hrs by FACS analysis (reference value: 1 %); format: functional
A-375 [10] = experiment: Induction of apoptosis in human A375 cells expressing p53 wild type assessed as increase in p53 levels at 0.5 uM after 24 hrs by western blot analysis; format: functional, cell-based; method in brief: as §2
A-375 [11] = experiment: Induction of apoptosis in human A375 cells expressing p53 wild type assessed as decrease in Bcl-xl levels at 0.5 uM after 24 hrs by western blot analysis; format: functional, cell-based; method in brief: as §2
A-375 [12] = experiment: Induction of apoptosis in human A375 cells expressing p53 wild type assessed as increase in cleaved caspase-3 levels at 0.5 uM after 24 hrs by western blot analysis; format: functional, cell-based; method in brief: as §2
A-375 [13] = experiment: Induction of apoptosis in human A375 cells expressing p53 wild type assessed as increase in cleaved PARP levels at 0.5 uM after 24 hrs by western blot analysis; format: functional, cell-based; method in brief: as §2
A-375 [14] = experiment: Induction of apoptosis in human A375 cells expressing p53 wild type assessed as increase in p53 mRNA level by RT- qPCR analysis; format: functional, cell-based; settings: TDE = time-dependent effect
Method in brief: (§3)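 Quantitative real-time PCR on A375 cells over a time course, measuring p53, bax and bcl-xl mRNA normalized to GAPDH mRNA.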

A-375 [15] = experiment: Induction of apoptosis in human A375 cells expressing p53 wild type assessed as increase in bax mRNA level by RT- qPCR analysis; format: functional, cell-based; settings: TDE = time-dependent effect; method in brief: as §3
A-375 [16] = experiment: Induction of apoptosis in human A375 cells expressing p53 wild type assessed as decrease in bcl-xl mRNA level by RT- qPCR analysis; format: functional, cell-based; settings: TDE = time-dependent effect; method in brief: as §3
A-375 [17] = experiment: Induction of apoptosis in human A375 cells expressing p53 wild type assessed as decrease in mitochondrial membrane potential at 0.5 uM after 12 hrs by DiOC6 dye based flow cytometry; format: functional, cell-based
Method in brief: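 A375 cells were treated with 0.5 µM for 0, 12 and 24 h, labeled with DiOC6 and analyzed by flow cytometry. Three independent experiments.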

A-375 [18] = experiment: Induction of apoptosis in human A375 cells expressing p53 wild type assessed as increase release of cytochrome c from mitochondria to cytosol at 0.5 uM after 24 hrs by immunofluorescence analysis; format: functional, cell-based; method in brief: as §1
A-375 [19] = experiment: Induction of apoptosis in human A375 cells expressing p53 wild type assessed as lysosomal H+ concentration at 0.5 uM after 24 and 48 hrs by flow cytometric analysis; format: functional, cell-based
Method in brief: (§4)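 Cells were loaded with LysoTracker Green (75 nM) for 15 min at 37 °C before treatment with 0.5 µM for the indicated times. After washing, mean fluorescence was quantified by flow cytometry. For p53 knockdown, A375 cells (6 × 10^4/well, antibiotic-free DMEM) were transfected with 30 nM tp53 siRNA or non-target siRNA using Lipofectamine RNAiMAX and harvested at 24 h.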

A-375 [20] = experiment: Induction of apoptosis in human A375 cells transfected with siRNA p53 assessed as decrease in lysosomal H+ concentration at 0.5 uM after 24 and 48 hrs by flow cytometric analysis; format: functional, cell-based; method in brief: as §4
RPMI-7951 [21] = experiment: Induction of apoptosis in human RPMI7951 cells expressing p53 mutant assessed as decrease in lysosomal H+ concentration at 0.5 uM after 24 and 48 hrs by flow cytometric analysis; format: functional, cell-based; method in brief: as §4
RPMI-7951 [22] = experiment: Induction of apoptosis in human RPMI7951 cells expressing p53 mutant assessed as increased release of cathepsin D to cytosol at 0.5 uM by immunofluorescent staining analysis; format: functional, cell-based
Method in brief: (§5)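 RPMI7951 cells on coverslips (1 × 10^4) were treated with 0.5 µM for 24 h. Immunofluorescence steps: fixation in 4% formaldehyde, permeabilization with 0.5% Triton X-100, blocking with 5% BSA. Primary antibodies: rabbit anti-cathepsin D and mouse anti-LAMP-1 at 1:500, cytochrome c and COX IV at 1:1000, 1 h at RT. Secondary antibodies for 30 min. DAPI counterstain.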

RPMI-7951 [23] = experiment: Induction of apoptosis in human RPMI7951 cells expressing p53 mutant assessed as increased release of cytochrome c to cytosol at 0.5 uM by immunofluorescent staining analysis; format: functional, cell-based; method in brief: as §5
RPMI-7951 [24] = experiment: Induction of apoptosis in human RPMI7951 cells expressing p53 mutant assessed as PARP cleavage at 0.5 uM after 24 hrs by western blot analysis; format: functional, cell-based
A-375 [25] = experiment: Cytotoxicity against human A375 cells expressing p53 wild type assessed as cell viability at 1 uM after 24 hrs by MTT assay; format: functional; settings: A-375, 24 h, read-out: Activity
Method in brief: (§6)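 Cells were exposed to compound at 1 µM for 24 h, then growth and viability were read by MTT assay. Media: A375 in DMEM; RPMI7951 and MCF-7 in MEM; A549 in RPMI1640; H1299 in DMEM-F12; all with 10% FCS and penicillin/streptomycin, at 37 °C and 5% CO2. Fibroblasts came from adult foreskin. DMSO stocks were 10 mM.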

[26] = Cytotoxicity against human RPMI7951 cells expressing p53 mutant assessed as cell viability at 1 uM after 24 hrs by MTT assay; format: functional; settings: RPMI-7951, 24 h, read-out: Activity; method in brief: as §6
MCF7 = experiment: Cytotoxicity against human MCF7 cells expressing p53 wild type assessed as cell viability at 1 uM after 24 hrs by MTT assay; format: functional; settings: MCF7, 24 h, read-out: Activity; method in brief: as §6
A549 = experiment: Cytotoxicity against human A549 cells assessed as cell viability at 1 uM after 24 hrs by MTT assay; format: functional; settings: A549, 24 h, read-out: Activity; method in brief: as §6
[27] = Cytotoxicity against p53 knockout human H1299 cells assessed as cell viability at 1 uM after 24 hrs by MTT assay; format: functional; settings: NCI-H1299, 24 h, read-out: Activity; method in brief: as §6
[28] = Cytotoxicity against human fibroblast cells expressing p53 wild type assessed as cell viability at 1 uM after 24 hrs by MTT assay; format: cell-based; settings: read-out: Activity; method in brief: as §6
A-375 [29] = experiment: Cytotoxicity against human A375 cells expressing p53 wild type assessed as colony formation at 0.5 uM after 10 days by SRB assay; format: functional, cell-based
Method in brief: (§7)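 Cells were seeded at 100 per well and treated from the second day. Medium containing 0.5 µM agent was renewed every 3 days. After 10 days of treatment, colonies were stained with SRB and photographed. Three independent experiments.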

RPMI-7951 [30] = experiment: Cytotoxicity against human RPMI7951 expressing p53 mutant cells assessed as colony formation at 0.5 uM after 10 days by SRB assay; format: functional, cell-based; method in brief: as §7

## COc1cc2c(cc1OCCCCCOc1cc(OC)c(OC)c(OC)c1)N=C[C@@H]1CCCN1C2=O
A-375 [1]
  Activity: Active
A-375 [2]
  Activity: Active
A-375 [3]
  Activity: Active
A-375 [4]
  Activity: Active
A-375 [5]
  inhibition: Active
A-375 [6]
  Activity: 37%
A-375 [7]
  Activity: 4.2%
A-375 [8]
  Activity: 45.8%
A-375 [9]
  Activity: 16%
A-375 [10]
  Activity: Active
A-375 [11]
  Activity: Active
A-375 [12]
  Activity: Active
A-375 [13]
  Activity: Active
A-375 [14]
  Activity: tde
A-375 [15]
  Activity: tde
A-375 [16]
  Activity: tde
A-375 [17]
  Activity: Active
A-375 [18]
  Activity: Active
A-375 [19]
  Activity: inactive
A-375 [20]
  Activity: Active
RPMI-7951 [21]
  Activity: Active
RPMI-7951 [22]
  Activity: Active
RPMI-7951 [23]
  Activity: Active
RPMI-7951 [24]
  Activity: Active
A-375 [25]
  viability at 1 µM: 37.7%
[26]
  viability at 1 µM: 64.6%
MCF7
  viability at 1 µM: 55%
A549
  viability at 1 µM: 78%
[27]
  viability at 1 µM: 69.4%
[28]
  viability at 24 h, 1 µM: 111%
A-375 [29]
  inhibition: Active
RPMI-7951 [30]
  inhibition: Active

## COc1cc2c(cc1OCCCCNC(=O)c1cc(OC)c(OC)c(OC)c1)N=C[C@@H]1CCCN1C2=O
A-375 [25]
  viability at 1 µM: 79.5%
[26]
  viability at 1 µM: 83%
MCF7
  viability at 1 µM: 96.3%
A549
  viability at 1 µM: 100%
[27]
  viability at 1 µM: 95%
[28]
  viability at 24 h, 1 µM: 98.2%
